Holding throughout (format): functional
The nature of assay [1]: Growth inhibition of human NCI-460 cells after 48 hrs by sulforhodamine B assay. Particulars: NCI-460, 48 h. The gist of the method:
(§1)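 Sulforhodamine B colorimetric assay following the NCI standard protocol, with doxorubicin as positive control. Each compound was tested at four concentrations in 10-fold dilutions (0.25 to 250). GI50, the concentration giving 50% growth reduction versus untreated control cells, was derived from dose–response curves.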
Background: The SRB assay estimates cell density from bound dye.

The test system of assay [2] is OVCAR. Kind of assay: Growth inhibition of human OVCAR cells after 48 hrs by sulforhodamine B assay. The gist of the method:
as §1

In assay [3] the test system is MCF7. Kind of assay: Growth inhibition of human MCF7 cells after 48 hrs by sulforhodamine B assay. Particulars: MCF7, 48 h. The gist of the method:
as §1

In assay [4] the test system is UACC-62. Put plainly: Growth inhibition of human UACC-62 cells after 48 hrs by sulforhodamine B assay. Conditions: UACC-62, 48 h. Put shortly:
as §1

For assay [5], the system named is HT-29. Put plainly: Growth inhibition of human HT-29 cells after 48 hrs by sulforhodamine B assay. Conditions: HT-29, 48 h. The gist of the method: as §1
Assay [6] deals with K562. Put plainly: Growth inhibition of human K-562 cells after 48 hrs by sulforhodamine B assay. Conditions: K562, 48 h. Put shortly:
as §1

Assay [7] is described as follows: Growth inhibition of human PCO3 cells after 48 hrs by sulforhodamine B assay. Conditions: PCO3, 48 h. Put shortly: as §1
The test system of assay [8] is 786-0. Kind of assay: Growth inhibition of human 786-0 cells after 48 hrs by sulforhodamine B assay. Conditions: 786-0, 48 h; for CC50: read-out: LC50 (the source's name). Put shortly:
as §1

A word on the GI50: it is the concentration that inhibits growth by half. A higher GI50 goes with lower sensitivity of the cells. A word on the TGI: it is the concentration giving total growth inhibition. The low end stands for more potent growth arrest, the high end for less potent growth arrest.

Some results are limits rather than exact numbers.

Take `CSc1nnc(-c2cc3c([nH]c4ccccc43)c(-c3ccc(O)cc3)n2)o1`: the concentration for 50% growth inhibition (GI50) was found to be 17.8 µM in assay [1]; 13.5 µM in assay [2]; 7.42 µM in assay [3]; 19.1 µM in assay [4]; 12.8 µM in assay [5]; 10.8 µM in assay [6]. The 50% growth inhibitory concentration (GI50) in assay [7] was 10.5 µM; in assay [8], 11.8 µM. Further, in assay [1], the LC50 (concentration for 50% net cell kill) is more than 100 µM. The total growth inhibition concentration (TGI) was 73.4 µM in assay [1]; 35 µM in assay [2]; 23.4 µM in assay [3]; more than 100 µM in assay [4]; 35 µM in assay [5]; 28.8 µM in assay [6]. Moreover, the concentration for total growth inhibition (TGI) in assay [7] and in assay [8] was 24.8 µM each time. In assay [2], the LC50 (concentration killing 50% of the cells, NCI protocol) is 100 µM. Further, the LC50 (concentration killing 50% of cells) in assay [3] came to 80.3 µM; in assay [7], 59.2 µM. Further, the LC50 (concentration killing 50% of the cells present at the start) in assay [5] was more than 100 µM. For the same molecule, the CC50 in assay [8] was 51.9 µM.
Take `S=c1[nH]nc(-c2cc3c([nH]c4ccccc43)c(-c3ccccc3Cl)n2)o1`: the GI50 in assay [1] was 20.8 µM; in assay [2], 45.9 µM; in assay [3] it was 26.9 µM; in assay [4], 18.1 µM; in assay [5], 17.4 µM; in assay [6], 20.3 µM. Also, the GI50 in assay [7] was found to be 21.4 µM; in assay [8], 27.9 µM. Besides, the TGI is more than 100 µM in assay [1]; more than 100 µM in assay [2]; more than 100 µM in assay [3]; 80.1 µM in assay [4]; more than 100 µM in assay [5]; 74 µM in assay [6]. In addition, the TGI in assay [7] and in assay [8] was more than 100 µM throughout. The same molecule displayed an LC50 (concentration killing 50% of cells, NCI protocol) in assay [4] of more than 100 µM. The molecule further returned an LC50 (concentration causing 50% net cell kill) in assay [6] of more than 100 µM.
On to `COc1ccc(-c2nc(-c3n[nH]c(=S)[nH]3)cc3c2[nH]c2ccccc23)cc1`, for which the GI50 was 0.1 µM in assay [1]; more than 100 µM in assay [2]; more than 100 µM in assay [3]; 66.8 µM in assay [4]; more than 100 µM in assay [5]; more than 100 µM in assay [6]. The 50% growth inhibitory concentration (GI50) in assay [7] was more than 100 µM; in assay [8], 7.48 µM.
Take `Oc1ccc(-c2nc(-c3n[nH]c(=S)[nH]3)cc3c2[nH]c2ccccc23)cc1`: the GI50 in assay [1] is 6.69 µM; in assay [2], 6.41 µM; in assay [3], 19.8 µM; in assay [4], 10.6 µM; in assay [5] it was 46.2 µM; in assay [6], more than 100 µM. Besides, the concentration for 50% growth inhibition (GI50) in assay [7] was 0.5 µM; in assay [8], 0.17 µM. In addition, the TGI in assay [1], in assay [2], in assay [3], in assay [4], in assay [5] and in assay [6] was more than 100 µM in each case. Further, the TGI was found to be 40.7 µM in assay [7] and 23.8 µM in assay [8]. The molecule also returned an LC50 (concentration killing 50% of cells) in assay [7] of more than 100 µM. Further, the CC50 in assay [8] was more than 100 µM.
With `COc1cc(-c2nc(-c3n[nH]c(=S)o3)cc3c2[nH]c2ccccc23)ccc1O`, the GI50 in assay [1] was determined as 89.3 µM; in assay [2], 5.87 µM; in assay [3], 32.2 µM; in assay [4] it was 17.3 µM; in assay [5], 17.3 µM; in assay [6] it was 31.7 µM. The GI50 in assay [7] was 25.9 µM; in assay [8], 22.4 µM. For the same molecule, the TGI in assay [1] was more than 100 µM; in assay [2], more than 100 µM; in assay [3], more than 100 µM; in assay [4], 47.9 µM; in assay [5], more than 100 µM; in assay [6], more than 100 µM. Further, the TGI is 97.3 µM in assay [7] and more than 100 µM in assay [8]. Moreover, the LC50 (concentration killing 50% of cells, NCI protocol) in assay [4] is more than 100 µM. The LC50 (concentration killing 50% of cells) in assay [7] was more than 100 µM.
With `Nn1c(-c2cc3c([nH]c4ccccc43)c(-c3ccc(O)cc3)n2)n[nH]c1=S`, the GI50 was 0.15 µM in assay [1]; 27.5 µM in assay [2]; 61.2 µM in assay [3]; 22.5 µM in assay [4]; 34 µM in assay [5]; 29.9 µM in assay [6]. Further, the concentration for 50% growth inhibition (GI50) in assay [7] stood at 25.5 µM; in assay [8], 0.26 µM. Besides, the TGI in assay [1] is 12.2 µM; in assay [2] it was 98.4 µM; in assay [3], more than 100 µM; in assay [4], more than 100 µM; in assay [5], more than 100 µM; in assay [6] it was more than 100 µM. For the same molecule, the TGI in assay [7] is more than 100 µM; in assay [8], 94.1 µM. The LC50 (concentration killing 50% of the cells, NCI protocol) in assay [2] was more than 100 µM. The CC50 in assay [8] is more than 100 µM.
In the case of `O=[N+]([O-])c1cccc(-c2nc(-c3n[nH]c(=S)o3)cc3c2[nH]c2ccccc23)c1`, the 50% growth inhibitory concentration (GI50) came to 73.4 µM in assay [1]; 22.3 µM in assay [2]; 27.9 µM in assay [3]; 24.1 µM in assay [4]; 27.9 µM in assay [5]; 11 µM in assay [6]. The figures for the GI50 in assay [7] and in assay [8] were 12.2 µM and 32.4 µM, respectively. In addition, the TGI in assay [1] is more than 100 µM; in assay [2] it was more than 100 µM; in assay [3] it was more than 100 µM; in assay [4] it was more than 100 µM; in assay [5] it was more than 100 µM; in assay [6] it was 86.7 µM. In addition, the TGI was 35.7 µM in assay [7] and more than 100 µM in assay [8]. The molecule further had an LC50 (concentration causing 50% net cell kill) in assay [6] of more than 100 µM. In assay [7], this molecule yielded an LC50 (concentration killing 50% of cells) of more than 100 µM.
Take `CSc1nnc(-c2cc3c([nH]c4ccccc43)c(-c3cccc([N+](=O)[O-])c3)n2)o1`: the GI50 in assay [1] was determined as 24.5 µM; in assay [2], 21.3 µM; in assay [3], 79.8 µM; in assay [4] it was 16.4 µM; in assay [5], 68.1 µM; in assay [6], 21.3 µM. Further, the concentration for 50% growth inhibition (GI50) is 44.2 µM in assay [7] and more than 100 µM in assay [8]. The same molecule displayed an LC50 (concentration for 50% net cell kill) in assay [1] of more than 100 µM. Further, the TGI in assay [1] was 99.2 µM; in assay [2] it was more than 100 µM; in assay [3] it was more than 100 µM; in assay [4], 69.4 µM; in assay [5], more than 100 µM; in assay [6], 81.5 µM. Further, the TGI in assay [7] and in assay [8] was more than 100 µM throughout. In assay [4], this molecule had an LC50 (concentration killing 50% of cells, NCI protocol) of more than 100 µM. Also, in assay [6], the LC50 (concentration causing 50% net cell kill) was more than 100 µM.
As for `Oc1ccc(-c2nc(-c3n[nH]c(=S)o3)cc3c2[nH]c2ccccc23)cc1`, the GI50 was more than 100 µM in assay [1]; more than 100 µM in assay [2]; 88.7 µM in assay [3]; more than 100 µM in assay [4]; more than 100 µM in assay [5]; 21.5 µM in assay [6]. Moreover, the values for the concentration for 50% growth inhibition (GI50) in assay [7] and in assay [8] were 81.1 µM and 94.9 µM, respectively. The TGI in assay [1] was more than 100 µM; in assay [2], more than 100 µM; in assay [3] it was more than 100 µM; in assay [4], more than 100 µM; in assay [5] it was more than 100 µM; in assay [6] it was 87 µM. Further, the concentration for total growth inhibition (TGI) in assay [7] and in assay [8] was more than 100 µM each time. In assay [6], this molecule displayed an LC50 (concentration causing 50% net cell kill) of more than 100 µM.

The values above are taken from ChEMBL document CHEMBL1151684, “Synthesis and antitumoral activity of novel 3-(2-substituted-1,3,4-oxadiazol-5-yl) and 3-(5-substituted-1,2,4-triazol-3-yl) beta-carboline derivatives” (2008).
